Our source for the IC50 values is ChEMBL document CHEMBL3392995, “Erinacerins C-L, isoindolin-1-ones with α-glucosidase inhibitory activity from cultures of the medicinal mushroom Hericium erinaceus” (J Nat Prod, 2015).

What is called IC50 is the concentration needed to halve the response being measured.

In test [1] the test system is HeLa. Nature of the test: Cytotoxicity against human HeLa cells after 72 hrs by MTT assay. Type of test: functional, cell-based. In short, it runs like this:
(§1)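 MTT read-out of cell viability in A549 (human lung adenocarcinoma) and HeLa (cervical cancer) cells. Values are means of three independent experiments, each run in triplicate.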
A general note: Tetrazolium assays rely on reduction of a dye to a coloured formazan, in cell work by metabolically active cells.

Test [2] can be described thus: Inhibition of baker's yeast alpha-glucosidase using p-nitrophenyl-alpha-D-glucopyranoside as substrate incubated with enzyme for 10 mins prior to substrate challenge for 15 mins by microplate reader analysis. The arrangement: species or system Saccharomyces cerevisiae. In short, it runs like this: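 Run in 96-well format, read as absorbance at 405 nm. Control used phosphate buffer in place of sample; blank used phosphate buffer in place of α-glucosidase. Inhibition (%) = [(ODcontrol − ODcontrol blank) − (ODtest − ODtest blank)]/(ODcontrol − ODcontrol blank) × 100. Acarbose served as positive control. Means of three independent experiments, each in triplicate.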

The test system of test [3] is A549. Nature of the test: Cytotoxicity against human A549 cells after 72 hrs by MTT assay. It counts as functional, cell-based. The settings on record: A549, 72 h. Put shortly: as §1

Regarding `C/C(=C\Cc1c(O)cc2c(c1O)CNC2=O)CC/C=C(\C)C(=O)O`, the IC50 is greater than 100 µM in test [1], greater than 200 µM in test [2] and greater than 100 µM in test [3].
With `C/C(=C\Cc1c(O)cc2c(c1O)CN(CCO)C2=O)CC/C=C(\C)C(=O)O`, the IC50 in test [1] was greater than 100 µM; in test [2], 24.2 µM; in test [3], greater than 100 µM.
As to `C/C(=C\Cc1c(O)cc2c(c1O)CN([C@H](C(=O)O)C(C)C)C2=O)CC/C=C(\C)C(=O)O`, the figures for the IC50 in test [1], in test [2] and in test [3] were greater than 100 µM, 12.8 µM and greater than 100 µM, respectively.
As for `CC[C@H](C)[C@@H](C(=O)O)N1Cc2c(cc(O)c(C/C=C(\C)CC/C=C(\C)C(=O)O)c2O)C1=O`, the IC50 in test [1] is greater than 100 µM; in test [2], 39.6 µM; in test [3], greater than 100 µM.
For the molecule `COC(=O)CC/C(C)=C/Cc1c(O)cc2c(c1O)CNC2=O`, the IC50 in test [1] is greater than 100 µM; in test [2], 145 µM; in test [3] it was greater than 100 µM.
Turning to `COC(=O)C/C=C(\C)CCc1c(O)cc2c(c1O)CNC2=O`, the results for the IC50 in test [1], in test [2] and in test [3] were greater than 100 µM, 10.3 µM and greater than 100 µM, respectively.
Consider `COC(=O)CC/C(C)=C/Cc1c(O)cc2c(c1O)CN(CCO)C2=O`, for which the IC50 in test [1] is greater than 100 µM; in test [2], 97.8 µM; in test [3], greater than 100 µM.
As to `COC(=O)C/C=C(\C)CCc1c(O)cc2c(c1O)CN(CCO)C2=O`, the values for the IC50 in test [1], in test [2] and in test [3] were greater than 100 µM, 18.6 µM and 96.1 µM, respectively.
The like results for `COC(=O)CC/C(C)=C/Cc1c(O)cc2c(c1O)CN([C@@H](Cc1ccccc1)C(=O)OC)C2=O` were, in that order, greater than 100 µM, 15.5 µM and 89.7 µM.
The like results for `COC(=O)C/C=C(\C)CCc1c(O)cc2c(c1O)CN([C@@H](Cc1ccccc1)C(=O)OC)C2=O` were, in that order, greater than 100 µM, 19.8 µM and greater than 100 µM.
The like results for `COc1cc2c(c(O)c1C/C=C(\C)CCC=C(C)C)CN(CCc1ccccc1)C2=O` were, in that order, 40.5 µM, 5.3 µM and 49 µM.
Turning to `O=C(O)[C@@H](Cc1ccccc1)N1Cc2ccccc2C1=O`, the IC50 in test [1] is greater than 100 µM; in test [2], greater than 200 µM; in test [3] it was greater than 100 µM.
As to `CC[C@H](C)[C@@H](C(=O)O)N1Cc2ccccc2C1=O`, the IC50 in test [1] was greater than 100 µM; in test [2], greater than 200 µM; in test [3] it was greater than 100 µM.
Regarding `CC(C)[C@@H](C(=O)O)N1Cc2ccccc2C1=O`, the IC50 in test [1] was greater than 100 µM; in test [2] it was greater than 200 µM; in test [3] it was 89.7 µM.
On the same counts, the results for `CC(C)[C@H](C(=O)O)N1Cc2ccccc2C1=O` are greater than 100 µM, greater than 200 µM and 41.5 µM.
On the same counts, the results for `O=C(O)[C@H](Cc1ccccc1)N1Cc2ccccc2C1=O` are greater than 100 µM, greater than 200 µM and greater than 100 µM.
As for `C[C@H]1O[C@H](O[C@H]2[C@H](O)[C@@H](O)[C@@H](O[C@H]3[C@H](O)[C@@H](O)C(O)O[C@@H]3CO)O[C@@H]2CO)[C@H](O)[C@@H](O)[C@@H]1N[C@H]1C=C(CO)[C@@H](O)[C@H](O)[C@H]1O` (some centres undefined) [ACARBOSE], the half-maximal inhibitory concentration (IC50) in test [2] was 383 µM.
